Test results: the array DNA melting data of Ke et al. (doi:10.1101/2024.01.08.574731)

Key:
[1] = folding enthalpy; higher = less favourable; fluorescence melt of hairpins on a sequencing array, two-state fit; conditions: sodium 0.088 M
Method in brief: (§1)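 To match UV melts, fitted temperatures were raised by 9.35 °C. These fits were bootstrapped two-state models that gave melting temperature and folding enthalpy, combined by inverse variance over four replicates. The input was normalised Cy3 fluorescence of library hairpins with annealed Cy3 and quencher oligos on a sequenced MiSeq flow cell, imaged in 50 mM Na-HEPES pH 8.0, 25 mM NaCl in 2.5 °C steps up to 60 °C.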

[2] = melting temperature; fluorescence melt of hairpins on a sequencing array, two-state fit, raised by 9.35 °C to match UV melts; conditions: sodium 0.088 M
Method in brief: as §1

GAAACCGAAAGGTTATTC ((((((....)))..)))
folding enthalpy [1]: -12.4 kcal/mol
Tm [2]: 29.6 °C

GACTCCGAAAGGATTGTC ((((((....)))..)))
folding enthalpy [1]: -16.3 kcal/mol
Tm [2]: 36.8 °C

GGCGAGCCGAAAGGCGCC (((..(((....))))))
folding enthalpy [1]: -13.1 kcal/mol
Tm [2]: 65 °C

GGCCCGCGAAAGCGAGCC (((.(((....))).)))
folding enthalpy [1]: -31.3 kcal/mol
Tm [2]: 67.2 °C

GATTGTGGAAACACGATC (((.(((....))).)))
folding enthalpy [1]: -31.7 kcal/mol
Tm [2]: 48.1 °C

GCTCTGCGAAAGCATTGC ((..(((....)))..))
folding enthalpy [1]: -14.2 kcal/mol
Tm [2]: 40.5 °C

GATCAGACACCTGATC ((((((....))))))
folding enthalpy [1]: -34.1 kcal/mol
Tm [2]: 47.1 °C

GATCTTATGGAAGATC ((((((....))))))
folding enthalpy [1]: -29.2 kcal/mol
Tm [2]: 40.5 °C

GCTCACTCGAAAGAGAGC (((..(((....))))))
folding enthalpy [1]: -25.1 kcal/mol
Tm [2]: 41.6 °C

GCAATTGGAAACGATTGC (((((.(....).)))))
folding enthalpy [1]: -37.4 kcal/mol
Tm [2]: 48.4 °C

GATCAGCTGACTGATC ((((((....))))))
folding enthalpy [1]: -37.6 kcal/mol
Tm [2]: 51.5 °C

GACAGCGAAAGCTAAGTC ((((((....)))..)))
folding enthalpy [1]: -17.5 kcal/mol
Tm [2]: 38.2 °C

CGTTCGGAAACGACAACG ((((((....)))..)))
folding enthalpy [1]: -15.2 kcal/mol
Tm [2]: 34.4 °C

CGCTCCGGAAACGGGCG (((.(((....))))))
folding enthalpy [1]: -32.5 kcal/mol
Tm [2]: 54.1 °C

GCGAGGCGAAAGCATGGC ((.(.((....)).).))
folding enthalpy [1]: -16.4 kcal/mol
Tm [2]: 49.3 °C

GTTCTGGGAAACTGGAAC ((((..(....)..))))
folding enthalpy [1]: -31.9 kcal/mol
Tm [2]: 34.8 °C

GTCGTCGGAAACGGCGAC ((((.((....)).))))
folding enthalpy [1]: -41.9 kcal/mol
Tm [2]: 62.3 °C

GCACCCGGAAACAGGCGC ((.((.(....).)).))
folding enthalpy [1]: -22.3 kcal/mol
Tm [2]: 32.8 °C

GTCGCCGAAAGGCTGGAC ((((((....)))..)))
folding enthalpy [1]: -13.1 kcal/mol
Tm [2]: 44 °C

GGCGCCGAAAGGCTGGCC ((((((....)))..)))
folding enthalpy [1]: -22.3 kcal/mol
Tm [2]: 62.3 °C

GTGACTGGAAACAGCCAC (((.(((....))).)))
folding enthalpy [1]: -41.7 kcal/mol
Tm [2]: 47.9 °C

GATCTCTCACGAGATC ((((((....))))))
folding enthalpy [1]: -37.2 kcal/mol
Tm [2]: 51.6 °C

GAGTCGGGAAACTGACTC (((((.(....).)))))
folding enthalpy [1]: -40.2 kcal/mol
Tm [2]: 52.6 °C

GAAGGCGAAAGCCTGTTC ((((((....)))..)))
folding enthalpy [1]: -9.93 kcal/mol
Tm [2]: 47.9 °C

GACGCCCGAAAGGGTGTC (((.(((....))).)))
folding enthalpy [1]: -35.5 kcal/mol
Tm [2]: 69.3 °C

GCTCTAGGAAACTGGAGC ((((.((....)).))))
folding enthalpy [1]: -35.8 kcal/mol
Tm [2]: 49.6 °C

GTAGTCGGAAACGATTAC (((.(((....))).)))
folding enthalpy [1]: -30.4 kcal/mol
Tm [2]: 44.1 °C

TGTCGGAAACGACA (((((....)))))
folding enthalpy [1]: -16.3 kcal/mol
Tm [2]: 60 °C

GCGGCGGCCGC ((((...))))
folding enthalpy [1]: -22.6 kcal/mol
Tm [2]: 61.3 °C

GCGTCGAACGC ((((...))))
folding enthalpy [1]: -18.2 kcal/mol
Tm [2]: 50.3 °C

GATCGACAAGTCGATC ((((((....))))))
folding enthalpy [1]: -44.7 kcal/mol
Tm [2]: 58.9 °C

GCGATGGCTCGC ((((....))))
folding enthalpy [1]: -19.2 kcal/mol
Tm [2]: 47.8 °C

GATCGTCTAACGATC ((((((...))))))
folding enthalpy [1]: -38.7 kcal/mol
Tm [2]: 55.6 °C

GAGATAGCGAAAGCTCTC (((..(((....))))))
folding enthalpy [1]: -15.9 kcal/mol
Tm [2]: 40 °C

GGCCCAGGAAACCAGGCC ((((..(....)..))))
folding enthalpy [1]: -31.6 kcal/mol
Tm [2]: 47 °C

GATCTCACGGAGATC ((((((...))))))
folding enthalpy [1]: -41.9 kcal/mol
Tm [2]: 54.1 °C

GTTTCGCGAAAGCGCAAC (((.(((....))).)))
folding enthalpy [1]: -22.8 kcal/mol
Tm [2]: 44.7 °C

CGACCGGAAACGGTCTCG ((((((....)))..)))
folding enthalpy [1]: -8.29 kcal/mol
Tm [2]: 38 °C

GAGGAACGAAAGTTTCTC (((.(((....))).)))
folding enthalpy [1]: -35.9 kcal/mol
Tm [2]: 49.9 °C

GATCTCTCGGGAGATC ((((((....))))))
folding enthalpy [1]: -38.3 kcal/mol
Tm [2]: 53.5 °C

GCGTTGCGAAAGCGATGC ((.(.((....)).).))
folding enthalpy [1]: -21.9 kcal/mol
Tm [2]: 57.6 °C

GAGTGGGGAAACCCATTC ((.((((....)))).))
folding enthalpy [1]: -27.2 kcal/mol
Tm [2]: 42.5 °C

CGTACGGAAACGTAGACG ((((((....)))..)))
folding enthalpy [1]: -17 kcal/mol
Tm [2]: 36.6 °C

GCCCGGCGAAAGCTGCGC ((.(.((....)).).))
folding enthalpy [1]: -17.6 kcal/mol
Tm [2]: 44.2 °C

GTGTCTCCGAAAGGACAC (((..(((....))))))
folding enthalpy [1]: -25.1 kcal/mol
Tm [2]: 45.7 °C

GTAGTACGAAAGTAATAC (((.(((....))).)))
folding enthalpy [1]: -28.9 kcal/mol
Tm [2]: 43.2 °C
